Screens from PubChem.
TRPC6 act: mouse TRPC6 channel activators, primary screen, cell-based, HEK293, membrane potential dye; HEK293-TRPC6 membrane potential dye fluorescence; active compounds read high; B-score at 10 µM; hit rate 0.13% among 310,000; AID 2550, 2010;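 active means B-score of the integrated fluorescence ratio above library mean plus 3 SD, and starting fluorescence ratio within library mean plus 5 SD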;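 further: higher score means more depolarization so channel activation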
Target sequence (Q61143 whole entry, looked up): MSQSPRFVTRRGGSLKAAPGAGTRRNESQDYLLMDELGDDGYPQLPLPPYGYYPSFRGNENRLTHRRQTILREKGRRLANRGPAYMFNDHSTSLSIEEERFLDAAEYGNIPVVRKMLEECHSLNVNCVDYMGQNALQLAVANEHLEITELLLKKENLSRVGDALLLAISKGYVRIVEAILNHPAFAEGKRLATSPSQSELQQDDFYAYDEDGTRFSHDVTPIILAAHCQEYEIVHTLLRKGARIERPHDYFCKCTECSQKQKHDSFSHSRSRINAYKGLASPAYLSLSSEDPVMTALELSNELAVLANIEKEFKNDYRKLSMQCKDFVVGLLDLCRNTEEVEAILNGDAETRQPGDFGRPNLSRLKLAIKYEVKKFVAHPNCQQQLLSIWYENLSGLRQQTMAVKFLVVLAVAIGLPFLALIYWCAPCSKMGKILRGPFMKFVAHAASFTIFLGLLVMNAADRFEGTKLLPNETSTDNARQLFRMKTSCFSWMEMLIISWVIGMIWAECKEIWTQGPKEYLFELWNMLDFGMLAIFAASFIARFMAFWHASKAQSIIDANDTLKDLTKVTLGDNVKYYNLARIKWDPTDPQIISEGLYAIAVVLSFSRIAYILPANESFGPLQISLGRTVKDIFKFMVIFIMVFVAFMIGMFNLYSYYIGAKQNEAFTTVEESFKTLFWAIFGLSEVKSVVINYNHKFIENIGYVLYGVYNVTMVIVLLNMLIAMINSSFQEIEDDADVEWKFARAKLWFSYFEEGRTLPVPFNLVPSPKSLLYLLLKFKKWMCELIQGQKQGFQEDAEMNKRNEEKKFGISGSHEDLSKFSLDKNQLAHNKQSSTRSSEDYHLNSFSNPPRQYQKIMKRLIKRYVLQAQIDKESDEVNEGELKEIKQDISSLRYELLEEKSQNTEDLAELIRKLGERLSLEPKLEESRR
TRPC4 inh: inhibitors of mouse TRPC4 channel, primary screen, Fluo4 calcium, HEK293 TRPC4beta/mu-opioid cells; B-score at 10 µM; hit rate 0.39% among 300,000; Short transient receptor potential channel 4 (Mus musculus), Q9QUQ5; AID 2247, 2010; DAMGO-evoked Fluo4 calcium flux; active compounds read low;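 active means B-score over 3 SD under the library average, no early fluorescence shift, positive overall ratio signal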
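Assay system – HEK293 line stably carrying TRPC4beta and mu-opioid receptor · Doses – single dose · Detection – Fluo4 calcium-dye fluorescence, kinetic read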
TRPC4 potent: positive allosteric modulators of TRPC4, primary screen, cell-based, mouse TRPC4beta, HEK293 mu-opioid, Fluo-4 calcium; DAMGO EC20, Fluo-4 Ca2+ flux; active compounds read high; B-score at 10 µM; hit rate 0.42% among 310,000;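 active means B-score of calcium response area above 5 SD of library B-scores, with initial fluorescence ratio within 5 SD of library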;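 further: B-score of integrated fluorescence ratio over time as area under calcium response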
TRPC4 act: activators of mouse TRPC4 channel, primary screen, Fluo4 calcium, HEK293 TRPC4beta/mu-opioid cells; hit rate 0.49% among 310,000; Fluo4 calcium fluorescence; active compounds read high; B-score at 10 µM;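 active means B-score above 5 SD of library B-scores, and initial fluorescence ratio not above library mean plus 5 SD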;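 further: positive B-score marks a calcium rise read as TRPC4 activation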
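Assay system: HEK293 stable line with TRPC4beta plus mu-opioid receptor. Times: dye 45 min RT, read 110 s. Measured by: kinetic Fluo4 calcium fluorescence. Measure: B score of integrated ratio. Controls: assay buffer as low control, maximal DAMGO as high control.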
TRPC6 inh: mouse TRPC6 channel inhibitors, primary screen, cell-based, HEK293, membrane potential dye. Short transient receptor potential channel 6 (Mus musculus), Q61143. AID 2553, 2010. hit rate 1.1% among 310,000. B-score at 10 µM. ACh-evoked depolarization; active compounds read low;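 active means B-score under library mean minus 3 SD, initial fluorescence not abnormally high, positive integrated signal ratio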;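 further: B-score derived from integrated fluorescence ratio over the kinetic read; more negative B-score means stronger inhibition of depolarization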
The depositor's hits bear a star; i = inactive. Compounds with a hit are over-represented: about 2.3% of the library has one in this group of screens.

SMILES	TRPC6 act	TRPC4 inh	TRPC4 potent	TRPC4 act	TRPC6 inh
CCN1CCN(c2ccc(S(=O)(=O)N3CCCCC3)cc2NC(=O)c2cccc(C)c2)CC1	i	i	i	i	i
CN1CCN(Cc2nc3c(c(=O)[nH]c(=O)n3C)n2CCc2ccccc2)CC1	i	i	i	i	i
COc1ccc(CNCc2cccc(Oc3ccccc3)c2)cc1	i	-6*	i	i	i
O=C(Nc1ccccc1)N1CCCC(c2nc(-c3cccs3)no2)C1 (stereo unspecified)	i	i	i	47*	i
Cc1ccc(S(=O)(=O)NC(C)(C)CN2CCC(Cc3ccccc3)CC2)cc1	i	i	i	i	i
O=C(C[n+]1cccc(CNC(=O)c2ccc(OC(F)F)cc2)c1)Nc1ccccc1Cl	i	i	i	i	i
CN1CCc2c(C#N)c(N3CCOCC3)nc(NCC3CCCO3)c2C1 (stereo unspecified)	i	i	i	i	i
O=C(C[n+]1cc(-c2ccc(Cl)c(Cl)c2)n2c1CCC2)N1c2ccccc2Sc2ccccc21	i	-6*	i	i	i
N#CC1(NC(=O)COC(=O)c2cccc(-n3cnnn3)c2)CCCCC1	i	i	i	i	i
c1ccc(CN2CCN(c3nc(NCc4ccco4)c4ccccc4n3)CC2)cc1	i	i	i	i	i
CN(C)CCCN(C(=O)c1ccc2c(c1)CCCC2)c1nc2cc3c(cc2s1)OCO3	i	i	i	i	i
Cc1nc2ccccn2c1C(=O)NN=C1C2CC3CC(C2)CC1C3	i	i	i	i	i
CC(C)c1ccccc1NC(=S)NN(Cc1ccccc1)c1ccccc1	i	i	27*	i	i
CN(Cc1nc(-c2ccc(Cl)cc2)no1)C(=O)CCN1C(=O)[C@H]2CC=CC[C@H]2C1=O	i	i	i	i	i
O=C(NC(Cc1ccccc1)C(=O)NCCc1ccccn1)c1ccccc1 (stereo unspecified)	i	i	i	i	i
Cc1cc(OCc2cc(C(=O)NCC3(C)COC3)no2)cc(C)c1Cl	i	-6*	i	i	i
Cc1ccc2nc3c(cc(C(=O)NCC4CCCO4)c(=N)n3C3CCCC3)c(=O)n2c1 (stereo unspecified)	i	i	i	i	i
COc1cccc(C(=O)N[C@@H](C)C(=O)N2CCC3(CC2)NCCc2[nH]cnc23)c1	i	i	i	i	i
c1ccc(CNc2nc(-c3cccs3)nc3ccccc23)nc1	i	-6*	i	i	i
CCN1CCCC1CNC(=O)C1c2cc(OC)c(OC)cc2C(=O)N(C)C1c1cccnc1 (stereo unspecified)	i	i	i	i	i
Nc1nonc1C(=O)NCCN=Cc1ccccc1O	i	i	i	71*	i
Cc1ccc(-c2nnc3ccc(SCC(=O)Nc4cc(C)on4)nn23)cc1	i	i	i	i	i
CC1(C)CC2CC(C)(CN2C(=O)COC(=O)c2n[nH]c(=O)c3ccccc23)C1 (stereo unspecified)	i	i	11*	i	i
COc1ccc(C(CNC(=O)C(C)c2ccc3cc(OC)ccc3c2)N(C)C)cc1 (stereo unspecified)	i	i	i	204*	i
Cc1ccc(/C=C2/NC(=O)N(c3ccccc3)C2=O)o1	i	i	i	i	i
SMILES	TRPC6 act	TRPC4 inh	TRPC4 potent	TRPC4 act	TRPC6 inh
CC(CC(=O)NCCc1ccc(F)cc1)c1ccccc1 (stereo unspecified)	i	i	i	i	i
O=C(CC1C(=O)NCCN1Cc1ccccc1C(F)(F)F)NCCc1ccccn1 (stereo unspecified)	i	i	i	116*	i
O=C(NCC(c1ccco1)N1CCCC1)c1sc2ccccc2c1Cl (stereo unspecified)	i	i	i	43*	i
Cc1cc(C(=O)NCCCN2CCN(c3cc(Cl)ccc3C)CC2)n(-c2ccccc2)n1	i	-6*	i	i	i
O=C(COC(=O)c1ccccc1C(=O)c1ccc(Cl)cc1)NCCc1ccccc1	i	i	14*	i	i
c1ccc(CNc2c3c(nc4ncnn24)CCC3)cc1	i	i	i	i	i
CC1CN(C(=O)CCC(=O)NCCc2ccccc2)c2ccccc2O1 (stereo unspecified)	i	i	i	i	i
CCc1ccc(OCc2ccc(C(=O)NCc3ccccn3)o2)cc1	i	i	25*	i	i
COCCn1c(SCc2ccc(F)cc2)nc2ccccc2c1=O	i	-6*	i	i	i
Cc1cccc(-c2nc(CSCC(=O)N3CCN(c4ccccn4)CC3)c(C)o2)c1	i	i	i	i	i
Cc1ccc(NC(=O)c2cc(N3C(=O)C=CC3=O)ccc2N2CCOCC2)cc1	i	-6*	i	i	i
ClC1(Cl)CC1CSc1nnc(-c2ccncc2)o1 (stereo unspecified)	i	i	i	i	i
O=C(OCC(=O)N1CCCc2ccccc21)c1ccc(S(=O)(=O)C(F)F)cc1	i	i	i	i	i
O=C(NCCCN1CCN(c2ccccc2F)CC1)Nc1ccccc1[N+](=O)[O-]	i	i	i	i	i
CC(=O)c1ccc(NC(=O)C2CCCN(S(=O)(=O)c3ccc(-n4cnnn4)cc3)C2)cc1 (stereo unspecified)	i	i	i	i	i
CCn1c(=O)[nH]c(=O)c2c(N)c(C(=O)c3cc(F)ccc3F)sc21	i	i	10*	i	i
CN(c1ccccc1)c1ccc(/C=N/NC(=O)CC#N)cc1	i	i	i	i	i
O=C(Nc1cccc(Br)c1)c1ccc(Cl)c(S(=O)(=O)N2CCOCC2)c1	i	i	i	i	i
CCO[C@H]1OC(C(=O)NC2CC2)=C[C@@H](c2csc3ccccc23)[C@@H]1CCCO	i	i	i	i	i
COc1ccc(N(C(=O)c2snc(C(N)=O)c2N)C(CC(C)C)C(=O)NCC2CCCO2)cc1 (stereo unspecified)	i	i	i	i	i
N=c1c2c(ncn1Cc1ccco1)Oc1cc(O)ccc1C2c1ccccc1 (stereo unspecified)	i	i	i	57*	i
